Experimental data taken from ChEMBL document CHEMBL3232795, “Using 'biased-privileged' scaffolds to identify lysine methyltransferase inhibitors” (Bioorg Med Chem, 2014).
Calls of active or inactive are those of the source. No cut-off for these calls is given here.

Key:
[1] = molecular target: T1, Histone-lysine N-methyltransferase SETD7 (Homo sapiens) (UniProt Q8WTS6); experiment: Inhibition of methyl-transferase activity in GST-tagged recombinant SET7/9 (unknown origin) expressed in Escherichia coli BL21 using H3(1-20)-cys-biotin as substrate at 40 uM preincubated for 5 mins followed by substrate addition by ELISA relative to control
T1 sequence (whole entry): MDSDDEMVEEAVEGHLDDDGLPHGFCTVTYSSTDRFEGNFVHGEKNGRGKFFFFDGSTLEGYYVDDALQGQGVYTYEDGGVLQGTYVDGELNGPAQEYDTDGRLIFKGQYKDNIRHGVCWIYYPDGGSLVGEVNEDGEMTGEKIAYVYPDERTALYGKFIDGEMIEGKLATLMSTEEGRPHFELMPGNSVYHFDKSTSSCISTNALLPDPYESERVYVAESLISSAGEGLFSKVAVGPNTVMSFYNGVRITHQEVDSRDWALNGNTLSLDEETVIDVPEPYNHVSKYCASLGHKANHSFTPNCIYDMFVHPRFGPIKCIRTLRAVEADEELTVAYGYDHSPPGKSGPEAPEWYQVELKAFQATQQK
In short: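 GST-fused SET7 (residues 52–366), expressed in bacteria. Enzyme at 2.8 nM with SAM (300 nM) in Tris pH 8.0 buffer (4% DMSO, BSA, EDTA, DTT, Triton X-100) on streptavidin plates, preincubated with compound 5 min at room temperature. Biotinylated H3(1–20)-cys substrate (900 nM) added, 5 min at 30 °C. Stopped with acetate pH 5.0. H3K4me1 detected with antibody, HRP secondary and chemiluminescence; signal given relative to DMSO control.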

[2] = molecular target: T1, Histone-lysine N-methyltransferase SETD7 (Homo sapiens); experiment: Inhibition of SET7 (unknown origin)-mediated methylation of histone H3(1-20)cys-biotin at 15 to 50 uM after 5 mins by scintillation proximity assay in presence of [3H]-S-adenosyl-methionine
In short: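 SET7 (25 nM) with biotinylated H3(1–20)-cys peptide (900 nM) and compound (2% DMSO final) in Tris pH 8.5 buffer with BSA, EDTA and DTT, 5 min at 30 °C. Started with SAM (2 µM) carrying trace 3H-SAM (0.2 µM), 8 min at 30 °C. Quenched onto streptavidin SPA beads in acetate pH 5.0 with excess cold SAM, then counted. Background-subtracted CPM expressed as percent of DMSO control. Tested twice.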

[3] = molecular target: T2, Histone-lysine N-methyltransferase EHMT2 (Homo sapiens, UniProt Q96KQ7); experiment: Inhibition of C-terminal GST-tagged human G9a-mediated-methylation of histone3 expressed in Escherichia coli BL21(DE3) by scintillation proximity assay
T2 sequence (Q96KQ7 whole entry): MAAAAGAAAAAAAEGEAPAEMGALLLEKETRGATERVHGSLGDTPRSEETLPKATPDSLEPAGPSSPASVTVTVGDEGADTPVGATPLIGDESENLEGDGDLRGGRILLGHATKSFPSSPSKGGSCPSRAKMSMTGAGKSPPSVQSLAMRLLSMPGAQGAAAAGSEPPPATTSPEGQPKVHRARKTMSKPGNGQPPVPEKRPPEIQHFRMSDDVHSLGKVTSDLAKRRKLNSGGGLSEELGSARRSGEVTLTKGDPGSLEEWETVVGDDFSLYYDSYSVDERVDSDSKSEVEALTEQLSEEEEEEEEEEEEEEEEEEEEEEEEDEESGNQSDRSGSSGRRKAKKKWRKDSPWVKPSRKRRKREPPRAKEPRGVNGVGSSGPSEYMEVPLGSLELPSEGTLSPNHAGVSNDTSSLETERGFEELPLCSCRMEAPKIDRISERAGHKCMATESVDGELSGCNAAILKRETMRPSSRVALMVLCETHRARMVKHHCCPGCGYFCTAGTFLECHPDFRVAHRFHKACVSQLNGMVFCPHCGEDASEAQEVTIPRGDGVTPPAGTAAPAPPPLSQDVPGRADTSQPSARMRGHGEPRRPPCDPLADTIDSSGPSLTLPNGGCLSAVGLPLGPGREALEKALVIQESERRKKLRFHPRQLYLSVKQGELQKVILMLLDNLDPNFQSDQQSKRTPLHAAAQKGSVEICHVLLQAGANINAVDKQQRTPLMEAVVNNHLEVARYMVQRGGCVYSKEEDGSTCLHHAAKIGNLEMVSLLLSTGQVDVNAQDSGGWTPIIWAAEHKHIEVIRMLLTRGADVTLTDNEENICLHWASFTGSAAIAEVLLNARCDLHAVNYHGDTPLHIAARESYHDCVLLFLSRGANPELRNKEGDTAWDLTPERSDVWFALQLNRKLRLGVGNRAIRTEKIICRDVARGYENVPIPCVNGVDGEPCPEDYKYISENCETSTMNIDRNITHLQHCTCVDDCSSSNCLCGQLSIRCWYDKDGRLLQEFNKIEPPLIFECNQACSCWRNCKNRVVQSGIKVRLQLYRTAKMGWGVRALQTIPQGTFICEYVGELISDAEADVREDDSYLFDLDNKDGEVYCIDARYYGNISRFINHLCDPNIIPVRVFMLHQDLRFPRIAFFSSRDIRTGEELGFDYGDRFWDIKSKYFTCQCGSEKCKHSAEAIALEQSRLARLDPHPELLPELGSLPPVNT

| Compound | inhibition [1] | inhibition [2] | IC50 [3] [µM] |
| --- | --- | --- | --- |
| O=C(O)c1cccc(NCc2cccc(-n3ccc4c(-c5ccccc5)cccc43)c2)c1 | 50% |  |  |
| O=C(O)c1cccc(NCc2cccc(-n3ccc4c(-c5ccc(C(F)(F)F)cc5)ncnc43)c2)c1 |  | Active |  |
| O=C(O)c1ccc(S(=O)(=O)Nc2cccc(-n3ccc4c(-c5ccc(C(F)(F)F)cc5)cccc43)c2)cc1 |  | Active |  |
| O=C(O)c1cccc(CNc2cccc(-n3ccc4c(-c5ccc(C(F)(F)F)cc5)ncnc43)c2)c1 |  | Active |  |
| O=C(O)c1cccc(NCc2ccc(-n3ccc4c(-c5ccc(C(F)(F)F)cc5)ncnc43)s2)c1 |  | Active |  |
| O=C(O)c1cccc(NCc2cccc(-n3cnc4c(-c5ccc(C(F)(F)F)cc5)cccc43)c2)c1 |  | Active |  |
| O=C(O)c1cccc(NCc2cccc(-n3ncc4cc(-c5ccc(C(F)(F)F)cc5)ccc43)c2)c1 |  | Active |  |
| CS(=O)(=O)c1ccc(S(=O)(=O)Nc2cccc(-n3ccc4c(-c5ccc(C(F)(F)F)cc5)cccc43)c2)cc1 |  | Active |  |
| O=C(O)c1cccc(SCc2cccc(-n3ccc4c(Br)cccc43)c2)c1 | Active |  |  |
| O=[N+]([O-])c1ccccc1S(=O)(=O)Nc1cccc(-n2ccc3c(-c4ccc(C(F)(F)F)cc4)cccc32)c1 |  | Active |  |
| N[C@@H](CCSCc1cccc(-n2ccc3cc(Br)ccc32)c1)C(=O)O | 12% |  |  |
| O=C(O)c1cccc(SCc2cccc(-n3ccc4c(-c5ccccc5)cccc43)c2)c1 | 50% |  |  |

Next, values leading:

| inhibition [1] | inhibition [2] | IC50 [3] [µM] | Compound |
| --- | --- | --- | --- |
| Active |  |  | O=C(O)c1cccc(NCc2cccc(-n3ccc4c(-c5ccc6ccccc6c5)cccc43)c2)c1 |
| Active | Active | 26.4 | O=C(O)c1cccc(NCc2cccc(-n3ccc4c(-c5ccc(C(F)(F)F)cc5)cccc43)c2)c1 |
|  | Active |  | CC(=O)Nc1nc(C)c(S(=O)(=O)Nc2cccc(-n3ccc4c(-c5ccc(C(F)(F)F)cc5)cccc43)c2)s1 |
| Active |  |  | O=C(O)CCCSCc1cccc(-n2ccc3cc(Br)ccc32)c1 |
| Active |  |  | O=C(O)c1cccc(SCc2cccc(-n3ccc4cc(Br)ccc43)c2)c1 |
|  | Active |  | Cc1cc(O)c(C(=O)O)cc1S(=O)(=O)Nc1cccc(-n2ccc3c(-c4ccc(C(F)(F)F)cc4)cccc32)c1 |
| Active |  |  | Cc1ccc(-c2cccc3c2ccn3-c2cccc(CNc3cccc(C(=O)O)c3)c2)cc1 |
| inactive |  |  | O=C(O)c1ccc(-c2cccc3c2ccn3-c2cccc(CNc3cccc(C(=O)O)c3)c2)cc1 |
|  | Active |  | O=C(O)c1ccccc1S(=O)(=O)Nc1cccc(-n2ccc3c(-c4ccc(C(F)(F)F)cc4)cccc32)c1 |
|  | Active |  | O=[N+]([O-])c1cccc(S(=O)(=O)Nc2cccc(-n3ccc4c(-c5ccc(C(F)(F)F)cc5)cccc43)c2)c1 |
| Active |  |  | CC(=O)Nc1ccc(-c2cccc3c2ccn3-c2cccc(CNc3cccc(C(=O)O)c3)c2)cc1 |
|  | Active |  | O=C(O)c1cccc(NCc2cccc(-n3ccc4cc(-c5ccc(C(F)(F)F)cc5)cnc43)c2)c1 |
|  | Active |  | O=[N+]([O-])c1ccc(S(=O)(=O)Nc2cccc(-n3ccc4c(-c5ccc(C(F)(F)F)cc5)cccc43)c2)cc1 |
|  | Active |  | O=C(O)c1cccc(NCc2cccc(-n3ccc4cc(-c5ccc(C(F)(F)F)cc5)ccc43)c2)c1 |
|  | Active |  | O=C(O)c1cccc(S(=O)(=O)Nc2cccc(-n3ccc4c(-c5ccc(C(F)(F)F)cc5)cccc43)c2)c1 |
